Results collected from several papers.
Lines come from different studies, so protocols differ.

CNCCN(C)c1cc(C#N)cc(CCc2cc(C)cc(N)n2)c1  AUC(0-t) (male BALB/c mouse; plasma; oral; 10 mg/kg): 162 ng·h/mL
CSc1cc(Oc2ccnc3[nH]c(=O)cnc23)ccc1NC(=O)Nc1cc(C(C)(C)C)nn1-c1ccccc1  AUC(0-t) (BALB/c mouse; plasma; intravenous; 2 mg/kg): 95 µM·h
CNC(=O)c1cc(OC)cc2c(N3CCc4c(cc(Cn5ccnc5)cc4-c4cn(C)nc4C(F)(F)F)C3=O)ccnc12  AUC(0-t) (male CD-1 mouse; plasma; intravenous; 3 mg/kg): 3300 ng·h/mL
CCn1ncc2c(Nc3ccc(OC(F)(F)F)cc3)ncnc21  AUC(0-t) (male BALB/c mouse; plasma; oral; 20 mg/kg): 201 ng·h/mL
CN1CCN(CC2CCN(c3cncc4[nH]c(-c5cc(F)cc(F)c5)nc34)CC2)CC1  AUC(0-t) (mouse; blood; intravenous; 2 mg/kg): 0.967 µM·h
CCc1ccc(Cc2cc([C@@H]3O[C@H](CO)[C@@H](O)[C@H](O)[C@H]3O)cc3c2CCC3)cc1  AUC(0-t) (male C57BL/6 mouse; plasma; intravenous; 1 mg/kg): 1440 ng·h/mL
Cc1c2c(n(-c3ccc(F)cc3Cl)c1-c1ccc(OS(=O)(=O)CCC(F)(F)F)cc1)CCN(N1CCCCC1)C2=O  AUC(0-t) (mouse; plasma; oral; 6 µmol/kg; single dose): 0.89 µM·h
CCc1cc(OC)c2nccc(N3CCc4c(cc(Cn5ccnc5)cc4-c4cn(C)nc4C(F)(F)F)C3=O)c2c1  AUC(0-t) (male CD-1 mouse; plasma; intravenous; 3 mg/kg): 3330 ng·h/mL
CS(=O)(=O)CCNCc1ccc(-c2ccc3ncnc(Nc4ccc(OCc5cccc(F)c5)c(Cl)c4)c3c2)o1  AUC(0-t) (nude mouse; plasma; oral; 200 mg/kg; single dose): 234000 ng·h/mL
CC=Cc1ccc(O)c(OC)c1  AUC(0-t) (mouse; plasma; intranasal; 100 mg/kg): 9980 ng·h/mL
CC(C)(C)c1cc(NC(=O)Nc2ccc(Oc3ccnc4[nH]c(=O)cnc34)cc2F)n(-c2ccccc2)n1  AUC(0-t) (BALB/c mouse; plasma; oral; 10 mg/kg): 416 µM·h
Fc1ccc(-c2nc3c(N4CCC(CN5CCOCC5)CC4)nccc3[nH]2)cc1F  AUC(0-t) (mouse; blood; intravenous; 2 mg/kg): 4.17 µM·h
Cc1ccc(NC(=O)c2ccc(CN3CCN(C)CC3)cc2)cc1Nc1nccc(-c2cncc(-c3oncc3C)c2)n1  AUC(0-t) (male C57BL/6 mouse; brain; oral; 100 mg/kg/day): 1170 ng·h/mL
C[C@H]1[C@@H](O)O[C@@H]2O[C@@]3(C)CC[C@H]4[C@H](C)CC[C@@H]1[C@@]24OO3  AUC(0-t) (female SCID mouse; plasma; oral; 120 mg/kg): 1870 ng·h/mL
CN1CCN(c2nccc3nc(-c4ccc(F)c(F)c4)[nH]c23)CC1  AUC(0-t) (mouse; blood; oral; 5 mg/kg): 3.25 µM·h
CNC(=O)c1cc(Oc2ccc(NC(=O)Nc3ccc(Cl)c(C(F)(F)F)c3)c(F)c2)ccn1  AUC(0-t) (male mouse; plasma; oral; 10 mg/kg; single dose): 18000 ng·h/mL
COc1cc(OC)c2nccc(N3CCc4c(cc(Cn5ccnc5)cc4-c4cn(C)nc4C(F)(F)F)C3=O)c2c1  AUC(0-t) (male CD-1 mouse; plasma; oral; 50 mg/kg): 60600 ng·h/mL
CN1CCN(CC2CCN(c3nccc4[nH]c(-c5cc(F)cc(F)c5)nc34)CC2)CC1  AUC(0-t) (mouse; blood; intravenous; 2 mg/kg): 2.42 µM·h
CCc1cc(C(=O)NC)c2nccc(N3CCc4c(cc(Cn5ccnc5)cc4-c4cn(C)nc4C(F)(F)F)C3=O)c2c1  AUC(0-t) (male CD-1 mouse; plasma; intravenous; 3 mg/kg): 4180 ng·h/mL
Cn1ccnc1N1CCN(CC2CCN(c3nccc4[nH]c(-c5cc(F)cc(F)c5)nc34)CC2)CC1  AUC(0-t) (mouse; blood; intravenous; 2 mg/kg): 7.88 µM·h
CCOc1ccc(Cc2cc([C@@H]3O[C@H](CO)[C@@H](O)[C@H](O)[C@H]3O)ccc2Cl)cc1  AUC(0-t) (male C57BL/6 mouse; plasma; intravenous; 1 mg/kg): 680 ng·h/mL
CN1C(=O)c2ccccc2[S@+]([O-])c2ccc(C(=O)NCCc3cccs3)cc21  AUC(0-t) (male C57BL/6 mouse; plasma; intraperitoneal; 30 mg/kg; single dose): 7800 ng·h/mL
C[C@H](NC(=O)C(C)(C)Oc1ccc(C(F)(F)F)cn1)[C@@H](Cc1ccc(Cl)cc1)c1cccc(C#N)c1  AUC(0-t) (mouse; plasma; oral; 6 µmol/kg; single dose): 5.3 µM·h
Cc1ccc2cncc(N3CCc4c(cc(Cn5ccnc5)cc4-c4cn(C)nc4C(F)(F)F)C3=O)c2c1  AUC(0-t) (male CD-1 mouse; plasma; oral; 50 mg/kg): 36300 ng·h/mL
C=CC(=O)N1CC2CC(n3nc(-c4ccc(C(=O)Nc5ccccn5)cc4)c4c(N)ncnc43)CC2C1 (stereo not drawn)  AUC(0-t) (SCID mouse; plasma; oral; 0.2 mg/kg): 8.63 ng·h/mL
O=S(=O)(c1ccc(-c2ccc3nccc(Nc4ccncn4)c3c2)cc1)N1CCOCC1  AUC(0-t) (female BALB/c mouse; brain; intraperitoneal; 10 mg/kg): 120 ng·h/mL
COc1nc(-c2cc(C)c(N[C@@H](C)c3cc(F)cc(F)c3)nn2)ccc1-n1cnc(C)c1  AUC(0-t) (male CD-1 mouse; plasma; intravenous; 1 mg/kg; single dose): 1940 ng·h/mL
CN1CCC[C@H](CN2c3ccccc3Sc3ccccc32)C1.O=C(O)CCC(=O)O  AUC(0-t) (mouse; plasma; oral; 64 mg/kg; single dose): 8750 ng·h/mL
Cc1c(C(=O)NN2CCCCC2)nn(-c2ccc(Cl)cc2Cl)c1-c1ccc(Cl)cc1  AUC(0-t) (mouse; plasma; oral; 20 µmol/kg; single dose): 9 µM·h
CN1CCN(C2CCN(c3nccc4[nH]c(-c5cc(F)cc(F)c5)nc34)CC2)CC1  AUC(0-t) (BALB/c mouse; blood; oral; 20 mg/kg): 11.8 µM·h
CC[C@H](C)[C@@H]1NC(=O)[C@@](C)(NC(=O)[C@H](CCCNC(=N)N)NC(=O)[C@H](CC(C)C)NC(=O)[C@@H](NC(=O)[C@H](CCC(N)=O)NC(=O)[C@H](CC(C)C)NC(C)=O)[C@@H](C)O)CCCC=CCCC[C@@](C)(C(=O)N[C@@H](CC(C)C)C(=O)N[C@@H](Cc2ccc3ccccc3c2)C(N)=O)NC(=O)[C@H](CCCNC(=N)N)NC(=O)[C@H](CCC(N)=O)NC1=O  AUC(0-t) (male BALB/c mouse; plasma; subcutaneous; 10 mg/kg): 140000 ng·h/mL
COc1nc(-c2cc(C)c(N[C@@H](C)c3ccc(F)cc3)nn2)ccc1-n1cnc(C)c1  AUC(0-t) (male CD-1 mouse; plasma; oral; 5 mg/kg; single dose): 12700 ng·h/mL
CN1CCN(C(=O)c2cc3c(Nc4ccc(OC(F)(F)F)cc4)ncnc3s2)CC1  AUC(0-t) (male BALB/c mouse; plasma; oral; 20 mg/kg): 2410 ng·h/mL
CN1CCC(N2CCN(c3nccc4[nH]c(-c5ccc(F)c(F)c5)nc34)CC2)CC1  AUC(0-t) (mouse; blood; intravenous; 2 mg/kg): 6.77 µM·h
Cc1nc(-c2cnc(NC(C)C)n(C)c2=O)ccc1Oc1ccnc(-c2cnn(C)c2)c1  AUC(0-t) (female mouse; plasma; oral; 7.5 mg/kg; single dose): 52600 ng·h/mL
CCOC(=O)c1sc(Nc2ncccn2)nc1-c1ccccn1  AUC(0-t) (male CD-1 mouse; plasma; intravenous; 2 mg/kg): 448 ng·h/mL
COc1nc(-c2cc(C)c(N[C@@H](C)c3c(F)cc(F)cc3F)nn2)ccc1-n1cnc(C)c1  AUC(0-t) (male CD-1 mouse; plasma; oral; 5 mg/kg; single dose): 7960 ng·h/mL
COc1ccc2nccc(N3CCc4c(cc(Cn5ccnc5)cc4-c4cn(C)nc4C(F)(F)F)C3=O)c2c1  AUC(0-t) (male CD-1 mouse; plasma; oral; 50 mg/kg): 33800 ng·h/mL
COc1ccc(C(O)COc2ccc(-c3csc(-c4ccc(OCC(O)c5ccc(OC)c(OC)c5)cc4)n3)cc2)cc1OC (stereo not drawn)  AUC(0-t) (C57BL/6 mouse; plasma; oral; 10 mg/kg): 10000 ng·h/mL
